An excerpt weighted towards active compounds, which were near 4.3% of everything screened.
SMARCA2 act = increases SMARCA2 function in MMTV reporter cells; MG213 cells, MMTV-luciferase reporter, dexamethasone, overnight; activation, % at 9.1 µM; 370,000 tested, 1% active; AID 652017; in the data active = activation above about 7.8%;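 also: 0% = vehicle wells and 100% = reference activator wells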
CR mimetic SO = caloric restriction mimetics inhibiting age-related superoxide in yeast; superoxide response (% of plate mean), % at 10 µM; AID 2690; S. cerevisiae aged cells, superoxide DHE fluorescence; hits give low values; 330,000 tested, 0.18% active;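 active = superoxide response under a set limit, about three screen SD below normal, cut at about 65% in these data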;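 also: yeast aged for seven days with compound at 30 °C before DHE staining; 100% = average MFI of all compound-treated wells on the plate with controls excluded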
Lipid droplet = hepatic lipid droplet formation modulation. AML12 mouse hepatocytes, oleate lipid droplets, BODIPY imaging. inhibition, % at 6.5 µM. 240,000 tested, 0.4% active. AID 1656;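 active = lipid droplet intensity inhibited by at least 50%, with more than 500 cells counted; inconclusive = wells with under 300 cells, treated as cytotoxic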
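Test system: AML12 hepatocytes (mouse); reagent: oleate loading, 100 µM; dosing: one dose, 6.5 µM compound; incubation: overnight exposure; signal: fluorescence imaging, 20x objective, two fields per well; read-out basis: % inhibition of corrected integrated BODIPY droplet signal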
SR-BI uptake up = enhances SR-BI lipid uptake from DiI-HDL; CHO ldlA[mSR-BI] cells, DiI-HDL uptake fluorescence, 3 h; 100 = double the neutral-control signal; activation, % at 12.5 µM; 320,000 tested, 0.096% active;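 active = mean replicate activation of at least 60% and every replicate at or above 60%; inconclusive = mean or all-replicate condition met, but not both; inactive = mean below 60% and not all replicates reaching 60%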;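 also: 0% = median plate neutral-control signal and 100% = twice that signal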
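Material – SR-BI-overexpressing, LDLR-lacking CHO cells · Medium – BSA-supplemented, HEPES-buffered Ham's F12, pH 7.4 · Doses – single concentration · Times – compound with DiI-HDL co-incubation, 3 h at 37 °C · Measured by – bottom-read fluorescence, 550/595 nm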
AHR act = human AHR activation; activation, % at 5 µM; 320,000 tested, 2.5% active; AHR-responsive luciferase reporter cells, luminescence; in the data active = activation above about 47%;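 also: 0% = vehicle wells and 100% = reference agonist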
SR-BI DiI inh = mouse SR-BI HDL lipid transfer inhibition. ldlA[mSR-BI] CHO cells, DiI-HDL uptake fluorescence, 3 h. inhibition, % at 12.5 µM. 320,000 tested, 0.96% active. AID 488896;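 active = mean replicate inhibition of at least 70% and a set share of replicates each scoring 70 or more; inconclusive = meets just one of the two criteria; inactive = fails both criteria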;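 also: 0% = median of neutral control wells and 100% = median of positive control wells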
AHR act cf = confirmation of human aryl hydrocarbon receptor activators; human cells, AHR-responsive luciferase reporter, luminescence; activation, % at 9 µM; 2,300 tested, 87% active; shares compounds with AHR act; in the data active = activation above about 49%;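 also: HepG2 hepatoma cells carrying a DRE-driven firefly luciferase reporter; 0% = vehicle wells and 100% = reference agonist wells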
PXR act counter = activates human PXR in AHR activator counter-screen; activation, % at 11.6 µM; shares compounds with AHR act; cell-based PXR reporter, luciferase luminescence; 2,300 tested, 88% active; AID 434939; in the data active = activation above about 11%;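 also: human hepatoma DPX-2 cells expressing full-length human PXR; 0% = DMSO and 100% = reference agonist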
Target sequence (O75469 whole entry, looked up): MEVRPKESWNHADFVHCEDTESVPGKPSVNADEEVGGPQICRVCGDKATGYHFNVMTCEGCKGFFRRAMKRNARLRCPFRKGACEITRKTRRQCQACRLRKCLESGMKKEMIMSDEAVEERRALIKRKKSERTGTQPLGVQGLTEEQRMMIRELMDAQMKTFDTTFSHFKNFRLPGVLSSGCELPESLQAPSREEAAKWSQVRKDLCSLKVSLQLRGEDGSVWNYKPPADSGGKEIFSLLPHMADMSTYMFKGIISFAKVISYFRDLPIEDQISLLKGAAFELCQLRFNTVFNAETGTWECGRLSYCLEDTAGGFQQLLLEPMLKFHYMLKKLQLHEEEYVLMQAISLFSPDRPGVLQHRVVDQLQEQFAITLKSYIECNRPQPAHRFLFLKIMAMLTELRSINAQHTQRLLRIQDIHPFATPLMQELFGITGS
Active calls of the source: *; u = inconclusive; x = no result given.

SMILES	SMARCA2 act	CR mimetic SO	Lipid droplet	SR-BI uptake up	AHR act	SR-BI DiI inh	AHR act cf	PXR act counter
COc1ccc(C(=O)Nc2nc(-c3cccs3)c(NC(C)=O)s2)cc1	3.3	80.8	-5.7	-27.9	20.3	27.9	x	x
COc1ccc(CNS(=O)(=O)c2cc3c(cc2Br)CC(C)N3C(C)=O)cc1 (stereo unspecified)	1.4	x	x	x	x	x	x	x
COc1ccc(Nc2nccc(-c3cccc(N)c3)n2)cc1	4.7	101.8	24.4	6.5	132.2*	-6.5	54.5*	30.4*
CCN(CC)CC(=O)Nc1c2c(nc3ccccc13)N(C)CC2	-1.4	99.5	-9.7	1.8	23.8	-1.8	x	x
CCOC(=O)C1(Cc2ccc(OC)cc2)CCN(C(=O)c2cc3ccccc3[nH]2)CC1	2.6	105.3	-4.6	-2.9	104.7*	2.9	89.4*	40.3*
O=C(Nc1ccc(Cl)c(Cl)c1)Nc1ccc([N+](=O)[O-])cn1	0.2	103.8	-0.6	10.3	90.8*	-10.3	86.3*	7.5
c1ccc(OCCOc2ncnc3sccc23)cc1	3.9	79.9	3.1	3.3	137.6*	-3.3	121.4*	45.0*
O=C1C(Cl)=C(N2CCOCC2)C(=O)N1CCc1ccccc1	2.3	86.8	2.2	-22.2	92.1*	22.2	116.7*	16.2*
CS(=O)(=O)N[C@@H]1C[C@@H]2O[C@@H](CO)CC[C@@H]2O[C@@H]1CCc1ccc(-c2ccccc2F)cc1	-4.4	x	x	x	x	x	x	x
C#CCNC(=O)C[C@H]1C(=O)N(CCc2ccc(Cl)cc2)C2=CCCC[C@@]21C(=O)OCC	-2.5	x	x	x	x	x	x	x
C=CCOC(=O)c1[nH]c2c(c1C)C(=O)CC(c1ccco1)C2 (stereo unspecified)	x	100.9	u	x	103.1*	x	22.6	195.2*
CC(C)C(=O)Nc1nnc(NC(=S)Nc2ccccc2)s1	0.7	101.6	-2.0	-5.6	103.6*	5.6	61.2*	20.9*
Cn1c(=O)c2c(nc(/C=C/c3cccc(Cl)c3)n2C)n(C)c1=O	-0.4	104.8	x	x	86.0*	x	54.7*	x
COc1ccc(C=NNC(=O)c2ccccc2NS(=O)(=O)c2cccs2)cc1O	3.9	88.7	x	-0.8	-0.8	0.8	x	x
COc1cc2[nH]c(=S)n(Cc3ccco3)c(=O)c2cc1OC	-2.4	124.1	8.6	-22.6	82.1*	22.6	83.8*	71.8*
CCCOc1ccccc1NC(=O)c1ccc(N)cc1	-1.7	83.2	2.5	-53.0	101.5*	53.0	117.2*	46.8*
COc1cc(/C=C(\C#N)c2nc3ccccc3[nH]2)ccc1OC(=O)c1ccco1	2.5	91.0	19.3	-25.9	99.8*	25.9	28.8	14.2*
O=C(Nc1cc([N+](=O)[O-])ccc1Cl)c1ccc2c(c1)OCO2	2.5	90.1	-20.0	-12.5	105.5*	12.5	100.5*	23.2*
c1ccc(Nc2nc(-c3cccnc3)cs2)nc1	-0.2	91.7	x	-2.9	166.3*	2.9	74.5*	41.2*
Cc1cc(C)nc(Nc2cccc3ccccc23)n1	-0.3	96.7	-7.3	25.2	131.1*	-25.2	108.6*	19.4*
COc1ccc(-n2c(SCC(=O)N3CCCC(C)C3)nnc2-c2cccnc2)cc1 (stereo unspecified)	0.0	92.5	x	4.1	0.0	-4.1	x	x
O=C(Nc1cccc(Cl)c1)N1CCc2ccccc2C1	1.3	92.8	-1.9	-8.7	114.0*	8.7	118.1*	29.8*
Nc1nc2ccccc2n1/N=C/c1ccc([N+](=O)[O-])s1	-5.6	105.6	-2.6	-12.5	127.6*	12.5	79.0*	11.4*
c1cncc(-c2csc(-c3cccnc3)n2)c1	-0.7	97.2	-2.9	15.1	-3.0	-15.1	x	x
Cc1ccc(S(=O)(=O)ON=C2CCN(S(=O)(=O)c3ccccc3)CC2)cc1	1.1	98.7	x	-3.5	-0.6	3.5	x	x
SMILES	SMARCA2 act	CR mimetic SO	Lipid droplet	SR-BI uptake up	AHR act	SR-BI DiI inh	AHR act cf	PXR act counter
COc1ccc(N2Cc3ccc(OC)c(OC)c3C2=O)cc1	4.0	104.8	19.9	3.8	-5.7	-3.8	x	x
COc1ccc(/C(C)=N/NC(=O)c2ccncc2)cc1[N+](=O)[O-]	-0.8	98.4	-5.9	0.8	44.3	-0.8	x	x
COc1ccc(NC(=O)C(OC(=O)c2cnc(C)cn2)c2ccccc2)cc1Cl (stereo unspecified)	-1.1	117.8	x	8.9	6.7	-8.9	x	x
COc1cccc(C2=NC(C)(C)NC(c3ccccc3O)C2)c1 (stereo unspecified)	6.0	77.9	x	-12.7	82.3*	12.7	44.1	52.0*
CCOc1ccc(C(=O)N/N=C/c2ccccc2[N+](=O)[O-])cc1	-0.2	101.2	1.7	-26.5	25.8	26.5	x	x
O=C(C[n+]1cc(Br)cc2ccccc21)c1ccc(Br)cc1	-2.3	107.6	0.7	0.4	100.8*	-0.4	112.1*	30.5*
Cc1ccc(C(=O)N2CCC[C@@H]2C(=O)N2CCC[C@@H]2C(=O)NCc2ccccc2)cc1	-1.5	x	x	x	x	x	x	x
COc1cccc(/C=N/Nc2nc3ccccc3[nH]2)c1OC	5.4	97.6	20.2	-7.6	0.2	7.6	x	x
CCCC(=O)OC[C@H]1CN(C2CCCC2)S(=O)(=O)c2c(Oc3ccc(F)cc3)cccc2O1	1.9	x	x	x	x	x	x	x
O=c1c2ccccc2nc(-c2ccco2)n1CCCn1ccnc1	1.2	75.5	x	26.6	83.2*	-26.6	103.0*	23.1*
CNC(=S)N/N=C1\C(=O)c2cccc3cccc1c23	0.0	88.0	x	x	89.8*	x	114.0*	38.5*
COc1ccc(-c2noc(-c3ccc(Br)o3)n2)cc1OC	-1.4	104.0	-9.2	-7.4	-7.7	7.4	x	x
Cc1ccc(-c2c(C(=O)NCC(C)C)oc(=O)c3ccccc23)cc1	-0.1	x	x	x	x	x	x	x
Cc1c(C(=O)N/N=C/C(C)C)[nH]c2c([N+](=O)[O-])cccc12	1.0	136.5	-35.5	-33.4	86.0*	33.4	38.7	10.2*
C[C@@H]1[C@@H](O)C[C@@]2(CC(=O)c3ccccc3O2)O[C@H]1c1ccccc1	0.1	x	x	x	x	x	x	x
COc1ccc(NC(C)=O)cc1NC(=O)c1ccc(Cl)cc1	-4.1	78.0	5.2	-13.6	28.7	13.6	x	x
Cc1ccc(C(=O)N=c2sccn2C)cc1C	5.2	100.9	4.4	2.3	193.7*	-2.3	136.0*	41.3*
CC(C)C[C@@H]1COc2cc(Br)ccc2S(=O)(=O)N1Cc1cn(Cc2ccco2)nn1	-1.7	x	x	x	x	x	x	x
COc1cc(C)nc(Nc2nc(C)c(C(C)=O)s2)n1	-1.5	93.8	x	-14.1	108.4*	14.1	37.8	11.1*
COc1ccc(-c2cc(C(=O)Nc3cccc(S(=O)(=O)NCc4ccco4)c3)c3ccccc3n2)cc1OC	-0.9	90.5	8.7	x	24.3	x	x	x

Screening results from PubChem.
